Results taken from ChEMBL document CHEMBL4837188, “Identification of Novel Tricyclic Benzo[1,3]oxazinyloxazolidinones as Potent Antibacterial Agents with Excellent Pharmacokinetic Profiles against Drug-Resistant Pathogens” (J Med Chem, 2021).
In brackets after ≈: the same amount, converted by molar mass.

How the values were obtained:
Type in all cases: functional
[1] = tested on: Mycobacterium tuberculosis; experiment: Antitubercular activity against INH, SM, RFP, EMB, RBT, PAS, OLFX-resistant Mycobacterium tuberculosis 13946 assessed as bacterial growth inhibition incubated for 7 days by MABA; conditions: Mycobacterium tuberculosis, 13946, 168 h; time 7 day
Procedure, shortened: (§1)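 Microplate alamar blue assay. H37Rv or clinical isolates were grown to late log phase in 7H9 broth with glycerol, Tween 80 and ADC, then 2 × 10⁵ CFU added to two-fold dilutions. Final range 32–0.5 μg/mL, lowered to 2–0.016 μg/mL for active compounds. 37 °C, 7 days, then alamar blue 16 h. Fluorescence 530/590 nm. MIC is the lowest concentration giving ≥90% reduction; INH and RFP were controls.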

[2] = tested on: Mycobacterium tuberculosis; experiment: Antitubercular activity against linezolid resistant Mycobacterium tuberculosis assessed as inhibition of bacterial growth incubated for 7 days by MABA; conditions: 168 h, time 7 day
[3] = tested on: Mycobacterium tuberculosis; experiment: Antitubercular activity against INH, SM, RFP, EMB, PAS, Prothionamide 1321, Capreomycin-resistant Mycobacterium tuberculosis 14862 assessed as bacterial growth inhibition incubated for 7 days by MABA; conditions: Mycobacterium tuberculosis, 14862, 168 h; time 7 day; procedure, shortened: as §1

| Compound | MIC [1] | MIC [2] | MIC [3] |
| --- | --- | --- | --- |
| CC(=O)NC[C@@H]1OC(=O)N2Cc3cc(-c4ccc(-c5nnn(C)n5)nc4)c(F)cc3O[C@@H]12 | 0.39 µg/mL (≈ 0.888 µM) | 2.32 µg/mL (≈ 5.28 µM) | 0.85 µg/mL (≈ 1.93 µM) |
| CC(=O)NC[C@@H]1OC(=O)N2Cc3cc(-c4ccc(C#N)nc4)c(F)cc3O[C@@H]12 | 0.48 µg/mL (≈ 1.26 µM) | 3.63 µg/mL (≈ 9.49 µM) | 0.82 µg/mL (≈ 2.14 µM) |
| NNC(=O)c1ccncc1 [ISONIAZID] | 2.38 µg/mL (≈ 17.4 µM) | – | > 10 µg/mL |
| CC(=O)NC[C@H]1CN(c2ccc(N3CCOCC3)c(F)c2)C(=O)O1 [LINEZOLID] | – | 14.5 µg/mL (≈ 43.1 µM) | – |
| CO[C@H]1/C=C/O[C@@]2(C)Oc3c(C)c(O)c4c(O)c(c(/C=N/N5CCN(C)CC5)c(O)c4c3C2=O)NC(=O)/C(C)=C\C=C\[C@H](C)[C@H](O)[C@@H](C)[C@@H](O)[C@@H](C)[C@H](OC(C)=O)[C@@H]1C [RIFAMPIN] | > 10 µg/mL | – | > 10 µg/mL |
